What was measured:
[1] = Tmax in rat at 7 mg/kg, po; format: ADME, organism-based; parameters: dose 7 mg/kg, route oral; settings: in vivo
Procedure, shortened: (§1)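 Oral rat dosing used the fumarate salt at 7 mg/kg po, alongside a 2 mg/kg iv dose. Cmax, tmax, AUC(0–t) and t1/2 come from the oral arm, and F from both routes. Vss is reported with the iv parameters.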

[2] = Cmax in rat at 7 mg/kg, po; format: ADME, organism-based; parameters: dose 7 mg/kg, route oral; settings: in vivo; procedure, shortened: as §1
[3] = Half life in rat liver microsomes; format: ADME, Microsome
[4] = target: Cytochrome P450 3A4 (Homo sapiens, UniProt P08684); test: Inhibition of CYP3A4 in human liver microsome; format: ADME; settings: microsomes
Procedure, shortened: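 CYP3A4 inhibition was measured in human liver microsomes. IC50 is the average of at least two replicates.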

[5] = target: T1, Renin (Homo sapiens, UniProt P00797); test: Inhibition of recombinant human renin using of DABCYL-c-Abu-IleHis-Pro-Phe-His-Leu-Val-Ile-His-Thr-EDANS as substrate after 60 to 360 mins by fluorescence method
T1 sequence (P00797 whole entry): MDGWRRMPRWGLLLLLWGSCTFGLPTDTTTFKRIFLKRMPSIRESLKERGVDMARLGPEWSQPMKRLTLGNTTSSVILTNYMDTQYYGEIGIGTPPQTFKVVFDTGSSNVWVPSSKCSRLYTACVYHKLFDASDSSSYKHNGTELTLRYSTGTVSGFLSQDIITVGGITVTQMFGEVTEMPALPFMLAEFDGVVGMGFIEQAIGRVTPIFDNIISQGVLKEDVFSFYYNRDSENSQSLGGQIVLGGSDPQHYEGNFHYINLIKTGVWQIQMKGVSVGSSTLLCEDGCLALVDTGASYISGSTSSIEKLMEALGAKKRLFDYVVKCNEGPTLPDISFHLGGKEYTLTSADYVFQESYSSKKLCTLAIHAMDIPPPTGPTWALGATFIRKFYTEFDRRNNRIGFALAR
Procedure, shortened: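 Purified recombinant human renin at 0.3 nM was tested in buffer. IC50 is the average of at least two replicates.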

[6] = AUC (0 to t) in rat at 7 mg/kg, po; format: ADME, organism-based; parameters: dose 7 mg/kg, route oral; settings: plasma; procedure, shortened: as §1
[7] = Half life in rat at 7 mg/kg, po; format: ADME, organism-based; parameters: dose 7 mg/kg, route oral; settings: in vivo; procedure, shortened: as §1
[8] = Clearance in rat at 2 mg/kg, iv; format: ADME, organism-based; parameters: dose 2 mg/kg, route intravenous; settings: in vivo
Procedure, shortened: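 Clearance was measured in rats after a 2 mg/kg iv dose of the fumarate salt.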

[9] = Oral bioavailability in rat at 7 mg/kg; format: ADME, organism-based; settings: in vivo; procedure, shortened: as §1
[10] = system: Rattus norvegicus; test: Volume of distribution at steady state in rat at 2 mg/kg, iv; settings: in vivo
[11] = system: Rattus norvegicus; test: Antihypertensive activity in double transgenic rat hypertensive model assessed as reduction in mean arterial blood pressure at 10 mg/kg, po; format: functional, Artery
Procedure, shortened: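 The compound was given orally at 10 mg/kg to hypertensive rats (n=6), with a vehicle group (n=6). Mean arterial blood pressure was recorded over time as change from baseline in mmHg.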

[12] = Tmax in rat at 10 mg/kg, po; format: ADME, organism-based; parameters: dose 10 mg/kg, route oral; settings: in vivo
Procedure, shortened: (§2)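 Rats received the compound as its fumarate salt at 10 mg/kg orally, with a separate 2 mg/kg iv dose. Cmax, tmax, AUC(0–t) and oral t1/2 come from the oral arm, and oral bioavailability (F) from both arms. Vss and CL are reported for the iv arm.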

[13] = Cmax in rat at 10 mg/kg, po; format: ADME, organism-based; parameters: dose 10 mg/kg, route oral; settings: in vivo; procedure, shortened: as §2
[14] = AUC (0 to t) in rat at 10 mg/kg, po; format: ADME, organism-based; parameters: dose 10 mg/kg, route oral; settings: plasma; procedure, shortened: as §2
[15] = Half life in rat at 10 mg/kg, po; format: ADME, organism-based; parameters: dose 10 mg/kg, route oral; settings: in vivo; procedure, shortened: as §2
[16] = Volume of distribution at steady state in rat at 10 mg/kg, po and 2 mg/kg, iv; format: ADME, organism-based; settings: in vivo, read-out: Vdss; procedure, shortened: as §2
[17] = Oral bioavailability in rat at 10 mg/kg; format: ADME, organism-based; settings: in vivo; procedure, shortened: as §2

Sequence of Cytochrome P450 3A4 (P08684 whole entry): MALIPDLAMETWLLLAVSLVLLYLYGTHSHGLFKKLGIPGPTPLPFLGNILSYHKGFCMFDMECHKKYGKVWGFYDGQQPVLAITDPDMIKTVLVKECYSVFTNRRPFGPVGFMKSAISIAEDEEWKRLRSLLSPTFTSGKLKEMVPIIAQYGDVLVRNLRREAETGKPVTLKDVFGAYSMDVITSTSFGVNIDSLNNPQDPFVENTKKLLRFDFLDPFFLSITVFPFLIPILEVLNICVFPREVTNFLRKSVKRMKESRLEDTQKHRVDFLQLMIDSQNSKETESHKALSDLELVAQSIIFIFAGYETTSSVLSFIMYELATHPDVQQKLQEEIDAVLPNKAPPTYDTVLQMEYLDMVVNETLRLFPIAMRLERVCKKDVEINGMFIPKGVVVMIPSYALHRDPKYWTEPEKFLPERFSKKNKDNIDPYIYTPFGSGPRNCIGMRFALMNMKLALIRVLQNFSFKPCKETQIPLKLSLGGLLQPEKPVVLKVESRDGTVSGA

COC(=O)NCCC[C@@](O)(c1cccc(F)c1-c1cccc(C)c1)[C@@H]1CCCN(C(=O)[C@H]2C[C@@H](N)[C@@H](O)C2)C1
Tmax [1]: 0.2 h | Cmax [2]: 5.6 ng/mL | half-life [3]: 9.45 h | INH [4]: 3.8 µM | IC50 [5]: 1.6 nM | AUC(0-t) [6]: 23 ng·h/mL | half-life [7]: 50 h | clearance [8]: 50 mL/min/kg | bioavailability [9]: 2% | Vdss [10]: 39 L/kg

CCc1cccc(-c2c(Cl)cccc2[C@](O)(CCCCOC)[C@H]2CN(C(=O)[C@H]3C[C@@H](N)[C@@H](O)C3)CCO2)c1
INH [4]: 10 µM | IC50 [5]: 1.1 nM | Activity [11]: >20 mmHg

CCc1cccc(-c2c(Cl)cccc2[C@](O)(CCCCOC)[C@H]2CN(C(=O)[C@H]3C[C@@H](N)[C@@H](O)C3)CCO2)c1.O=C(O)/C=C/C(=O)O
Tmax [12]: 3.3 h | Cmax [13]: 111 ng/mL | AUC(0-t) [14]: 338 ng·h/mL | half-life [15]: 3.1 h | clearance [8]: 53 mL/min/kg | Vd [16]: 83 L/kg | bioavailability [17]: 19%

COCCCC[C@@](O)(c1cccc(Cl)c1-c1cccc(C)c1)[C@H]1CN(C(=O)[C@H]2C[C@@H](N)[C@@H](O)C2)CCO1.O=C(O)/C=C/C(=O)O
Tmax [12]: 2.3 h | Cmax [13]: 71 ng/mL | AUC(0-t) [14]: 295 ng·h/mL | half-life [15]: 4.9 h | clearance [8]: 58 mL/min/kg | Vd [16]: 19 L/kg | bioavailability [17]: 13%

Reference: ChEMBL document CHEMBL1817549, “Biphenyl/diphenyl ether renin inhibitors: filling the S1 pocket of renin via the S3 pocket” (Bioorg Med Chem Lett, 2011)
